Experimental data gathered from unrelated publications.
Protocols differ between the studies behind these lines.
CES2: Cocaine esterase (CES2, Homo sapiens, UniProt O00748)
Oprk1: Kappa-type opioid receptor (Oprk1, Mus musculus, UniProt P33534)
SLC6A2: Sodium-dependent noradrenaline transporter (SLC6A2, Homo sapiens, UniProt P23975)
WD repeat-containing protein 91: WD repeat-containing protein 91 (Homo sapiens, UniProt A4D1P6)
FPR1: fMet-Leu-Phe receptor (FPR1, Homo sapiens, UniProt P21462)

| Compound | target | assay | conditions | endpoint | value |
| --- | --- | --- | --- | --- | --- |
| COc1ccc(/C=C2\Cc3cc(OC)c(OC)cc3C2=O)cc1OC | CES2 | enzyme activity, inhibitor, fluorescence | with preincubation | IC50 | > 100 µM |
| CC(C)[C@@H](CN1CCc2ccccc2C1)NC(=O)c1cccc(-c2cccnc2)c1 | Oprk1 | ligand displacement, radioligand |  | Ki | 6.15 µM |
| CCOC(=O)[C@@]12C[C@@H]1[C@@H](n1cnc3c(NCc4cccc(Cl)c4)nc(C#Cc4ccc(Cl)s4)nc31)[C@H](O)[C@@H]2O | SLC6A2 | ligand displacement, radioligand |  | Ki | 1.2 µM |
| CC(C)[C@@H](CN1CCc2ccccc2C1)NC(=O)c1ccc([N+](=O)[O-])s1 | Oprk1 | ligand displacement, radioligand |  | Ki | 9.06 µM |
| COc1cc2c(cc1OC)C(=O)/C(=C/c1ccccc1N1CCCC1)C2 | CES2 | enzyme activity, inhibitor, fluorescence | with preincubation | IC50 | 0.72 µM |
| CC(=O)N[C@@H](C)c1cc(Cl)ccc1C1CCN(C(=O)[C@@H]2CN(C(C)(C)C)C[C@H]2c2ccc(F)cc2F)CC1 | Melanocortin receptor 4 (MC4R, Homo sapiens, UniProt P32245) | cAMP, agonist |  | EC50 | 0.0078 µM |
| CNc1nc(C#Cc2ccc(Cl)s2)nc2c1ncn2[C@H]1[C@H](O)[C@H](O)[C@]2(C(=O)OC)C[C@H]12 | SLC6A2 | ligand displacement, radioligand |  | EC50 | 0.75 µM |
| COc1cc2c(cc1OC)C(=O)/C(=C/C1CCCCC1)C2 | CES2 | enzyme activity, inhibitor, fluorescence | with preincubation | IC50 | 2.42 µM |
| CCn1c(=O)[nH]c2cc(C(=O)NC(c3ccc(F)cc3)c3cnn(C)c3)ccc2c1=O (stereo not shown) | WD repeat-containing protein 91 | binding, SPR |  | Kd | 3 µM |
| N#Cc1ccc(C[C@H](Nc2nnc(-c3cccc(Br)c3)s2)C(=O)N2CCc3ccccc32)cc1 | FPR1 | calcium signal, agonist |  | EC50 | 32.9 µM |
| CCOC(=O)[C@@]12C[C@@H]1[C@@H](n1ccc3c(NCCCCCc4ccccc4)nc(C#Cc4ccccc4)nc31)[C@H](O)[C@@H]2O | SLC6A2 | ligand displacement, radioligand |  | Ki | 0.47 µM |
| N#Cc1ccc(C[C@H](NC(=O)c2cc3ccc(F)cc3[nH]2)C(=O)N2CCc3ccccc32)cc1 | FPR1 | calcium signal, agonist |  | EC50 | 23.1 µM |
| OC[C@@]12C[C@@H]1[C@@H](n1cnc3c(NCCCCCCc4ccccc4)nc(I)nc31)[C@H](O)[C@@H]2O | SLC6A2 | ligand displacement, radioligand |  | Ki | 1.4 µM |
| CNc1nc(N[C@@H]2CCc3c(C#N)cccc32)cc(-c2cccc(N3CCCC3)c2)n1 | WD repeat-containing protein 91 | binding, SPR |  | Kd | 1 µM |
| COc1cc2c(cc1OC)C(=O)/C(=C/C1CCCC1)C2 | CES2 | enzyme activity, inhibitor, fluorescence | with preincubation | IC50 | 6.31 µM |
| CNC(=O)[C@@]12C[C@@H]1[C@@H](n1cnc3c(NCc4cccc(Cl)c4)nc(C#Cc4ccc(Cl)s4)nc31)[C@H](O)[C@@H]2O | SLC6A2 | ligand displacement, radioligand |  | Ki | 2.3 µM |
| COc1cc2c(cc1OC)C(=O)/C(=C/c1ccc(C)cc1Cl)C2 | CES2 | enzyme activity, inhibitor, fluorescence | with preincubation | IC50 | > 100 µM |
| CCOC(=O)[C@@]12C[C@@H]1[C@@H](n1cnc3c(NCCCCCCc4ccccc4)nc(I)nc31)[C@H](O)[C@@H]2O | SLC6A2 | ligand displacement, radioligand |  | Ki | 5.4 µM |
| COc1cc([C@@H]2c3cc4c(cc3[C@@H](O[C@@H]3O[C@@H]5CO[C@@H](C)O[C@H]5[C@H](O)[C@H]3O)[C@H]3COC(=O)[C@H]23)OCO4)cc(OC)c1O | CES2 | enzyme activity, inhibitor, fluorescence | with preincubation | IC50 | > 100 µM |
| N#Cc1ccc(C[C@H](Nc2nnc(-c3cccc(F)c3)o2)C(=O)N2CCc3ccccc32)cc1 | FPR1 | calcium signal, agonist |  | EC50 | 30.2 µM |
| COc1cc2c(cc1OC)C(=O)/C(=C/c1ccc(O)cc1)C2 | CES2 | enzyme activity, inhibitor, fluorescence | with preincubation | IC50 | 1.89 µM |
| O=C(CCNC(=O)CNC(=O)CC(c1ccccc1)(c1ccccc1)c1ccccc1)NC[C@@H]1CCCN(Cc2ccc(F)nc2)C1 | Muscarinic acetylcholine receptor M5 (CHRM5, Homo sapiens, UniProt P08912) | ligand displacement, radioligand | cell membranes | IC50 | > 30 µM |
| CNC(=O)[C@@]12C[C@@H]1[C@@H](n1cnc3c(Nc4ccccc4)nc(C#Cc4ccc(Cl)s4)nc31)[C@H](O)[C@@H]2O | SLC6A2 | ligand displacement, radioligand |  | Ki | 2.5 µM |
| CC(C)[C@@H](CN1CCc2ccccc2C1)NC(=O)c1ccc(F)cc1 | Oprk1 | ligand displacement, radioligand |  | Ki | 36.2 µM |
| O=c1c(O[C@@H]2O[C@H](CO)[C@H](O)[C@H](O)[C@H]2O)c(-c2ccc(O)c(O)c2)oc2cc(O)cc(O)c12 | srtA (Staphylococcus aureus, UniProt Q2FV99) | binding, SPR |  | Kd | 19.5 µM |
| COc1cc2c(cc1OC)C(=O)/C(=C/c1cccc3ccccc13)C2 | CES2 | enzyme activity, inhibitor, fluorescence | with preincubation | IC50 | 15.3 µM |
| CC(C)[C@@H](CN1CCc2ccccc2C1)NC(=O)c1c(Cl)cncc1Cl | Oprk1 | ligand displacement, radioligand |  | Ki | 39.7 µM |
| CCOC(=O)[C@@]12C[C@@H]1[C@@H](n1cnc3c(NCCCCCc4ccccc4)nc(I)nc31)[C@H](O)[C@@H]2O | SLC6A2 | ligand displacement, radioligand |  | Ki | 4.6 µM |
